Molecules are shown by their SMILES. Values after ≈ are worked out from the molar mass of the structure shown. A value given as a limit tells only on which side of the number the result lay.

Experiment [1] relates to Enterococcus faecalis. As to the kind of experiment: Antimicrobial activity against Streptococcus faecalis by twofold serial broth microdilution assay. In kind it is functional. In a few lines:
(§1)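 Twofold serial broth microdilution in sterile Mueller-Hinton broth, over 500 µg/ml to 7.8 µg/ml. Samples were added as solutions in Me₂CO or MeOH, with solvent blanks included. After 24 h at 37°, MIC was taken as the lowest concentration that inhibited growth.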
A general note: Dilution methods test growth across graded concentrations, often in twofold steps.

Experiment [2] deals with Escherichia coli. As to the kind of experiment: Antimicrobial activity against Escherichia coli by twofold serial broth microdilution assay. It is filed as functional. In a few lines: as §1
In experiment [3] the test system is Shigella dysenteriae. As to the kind of experiment: Antimicrobial activity against Shigella dysenteriae by twofold serial broth microdilution assay. In kind it is functional.
Experiment [4] deals with Salmonella typhimurium. As to the kind of experiment: Antimicrobial activity against Salmonella Typhimurium by twofold serial broth microdilution assay. Conditions: Salmonella enterica. In kind it is functional, Salmonella enterica subsp. enterica serovar Typhimurium. In a few lines:
as §1

Experiment [5] deals with Pseudomonas aeruginosa. As to the kind of experiment: Antimicrobial activity against Pseudomonas aeruginosa by twofold serial broth microdilution assay. It is filed as functional. The gist of the method: as §1
Experiment [6] concerns Candida albicans. As to the kind of experiment: Antimicrobial activity against Candida albicans by twofold serial broth microdilution assay. It is filed as functional. The gist of the method:
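Samples were added as Me₂CO or MeOH solutions, with solvent blanks. Incubation was 24 h at 37°. MIC was the lowest concentration preventing visible growth of the organism.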

Experiment [7] deals with Staphylococcus aureus. As to the kind of experiment: Antimicrobial activity against Staphylococcus aureus by twofold serial broth microdilution assay. It is filed as functional. The gist of the method: as §1
The test system of experiment [8] is Vibrio cholerae. As to the kind of experiment: Antimicrobial activity against Vibrio cholerae by twofold serial broth microdilution assay. In kind it is functional.

A word on the MIC: it is the smallest concentration in the dilution series that meets the test's criterion for growth inhibition. Lower therefore signals a more susceptible organism. For the molecule `C=CCC1=C(O)C(=O)C2=C(C1=O)[C@H](O)C[C@H]1C(C)(C)CCC[C@]21C`, the MIC in experiment [1] was not below 500 µg/mL; in experiment [2], not below 500 µg/mL; in experiment [3], not below 500 µg/mL; in experiment [4], not below 500 µg/mL; in experiment [5], 250 µg/mL (≈ 757 µM); in experiment [6] it was 125 µg/mL (≈ 378 µM).
Regarding `CC(C)C1=C(O)C(=O)C2=C(C1=O)[C@H](O)C[C@H]1C(C)(C)CCC[C@]21C` [HORMINONE], the MIC is 7.8 µg/mL (≈ 23.5 µM) in experiment [7]; 7.8 µg/mL (≈ 23.5 µM) in experiment [8]; not below 500 µg/mL in experiment [1]; not below 500 µg/mL in experiment [2]; not below 500 µg/mL in experiment [3]; not below 500 µg/mL in experiment [4]. The MIC in experiment [5] and in experiment [6] was 250 µg/mL (≈ 752 µM) each time.

These data come from ChEMBL document CHEMBL1159207, “Structure and antimicrobial activity of diterpenes from the roots of Plectranthus hereroensis” (1994).
